Data reported in ChEMBL document CHEMBL1125605 (1991).
In brackets after ≈: the same amount, converted by molar mass.

Legend:
Type in all cases: functional
E6SM [1] = assay: Concentration required to cause a microscopically detectable alteration of normal cell morphology in E6SM cells; conditions: Homo sapiens; read-out: MIC
Method in brief: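 Uninfected E6SM human embryonic skin-muscle fibroblasts were exposed to compound and examined under the microscope. The value is the minimum concentration that caused a detectable alteration of normal cell morphology.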

E6SM [2] = assay: Concentration required to inhibit HSV-2(lyons) induced cytopathogenicity in E6SM cells by 50%.; conditions: Homo sapiens
HEL [3] = assay: Concentration required to inhibit VZV (YS) induced cytopathogenicity in HEL cells by 50%.; conditions: Homo sapiens
HEL [4] = assay: Concentration required to inhibit CMV (Davis) induced cytopathogenicity in HEL cells by 50%.; conditions: Homo sapiens
E6SM [5] = assay: Concentration required to inhibit HSV-2(G) induced cytopathogenicity in E6SM cells by 50%.; conditions: Homo sapiens
E6SM [6] = assay: Concentration required to inhibit TK-HSV-1 (VMW1837) induced cytopathogenicity in E6SM cells by 50%.; conditions: Homo sapiens
E6SM [7] = assay: Concentration required to inhibit TK-HSV-1 (B2006) induced cytopathogenicity in E6SM cells by 50%.; conditions: Homo sapiens
E6SM [8] = assay: Concentration required to inhibit HSV-1 (KOS) induced cytopathogenicity in E6SM cells by 50%.; conditions: Homo sapiens
HEL [9] = assay: Concentration required to cause 50% reduction in HEL cell growth.; conditions: Homo sapiens; read-out: MIC
Method in brief: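 Cytotoxicity was measured as inhibition of growth of HEL human embryonic lung fibroblasts. The value is the compound concentration that reduced cell growth by 50%.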

E6SM [10] = assay: oncentration required to inhibit VV induced cytopathogenicity in E6SM cells by 50%.; conditions: Homo sapiens
E6SM [11] = assay: Concentration required to inhibit HSV-1 (F) induced cytopathogenicity in E6SM cells by 50%.; conditions: Homo sapiens
E6SM [12] = assay: Concentration required to inhibit HSV-1 (McIntyre) induced cytopathogenicity in E6SM cells by 50%.; conditions: Homo sapiens
HEL [13] = assay: Concentration required to inhibit TK-VZV (07-1) induced cytopathogenicity in HEL cells by 50%.; conditions: Homo sapiens
HEL [14] = assay: Concentration required to inhibit TK-VZV (YSR) induced cytopathogenicity in HEL cells by 50%.; conditions: Homo sapiens
E6SM [15] = assay: Concentration required to inhibit HSV-2(196) induced cytopathogenicity in E6SM cells by 50%.; conditions: Homo sapiens
HEL [16] = assay: Concentration required to inhibit VZV (oka) induced cytopathogenicity in HEL cells by 50%.; conditions: Homo sapiens
HEL [17] = assay: Concentration required to inhibit CMV (AD-169) induced cytopathogenicity in HEL cells by 50%.; conditions: Homo sapiens
E6SM [18] = assay: Concentration required to inhibit VSV induced cytopathogenicity in E6SM cells by 50%.; conditions: Homo sapiens
Method in brief: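 Antiviral assay in E6SM human embryonic skin-muscle fibroblasts, with cells infected by vesicular stomatitis virus (VSV) in microtiter plates. Virus-induced cytopathogenicity is assessed. The value is the compound concentration that reduces VSV-induced cytopathogenicity by 50%.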

Compound	minimum cytotoxic concentration (morphology alteration) (E6SM [1]) [µg/mL]	MIC (E6SM [2]) [µg/mL]	MIC (HEL [3]) [µg/mL]	MIC (HEL [4]) [µg/mL]	MIC (E6SM [5]) [µg/mL]	MIC (E6SM [6]) [µg/mL]	MIC (E6SM [7]) [µg/mL]	MIC (E6SM [8]) [µg/mL]	CC50 (50% cell growth inhibitory concentration) (HEL [9]) [µg/mL]	MIC (E6SM [10]) [µg/mL]	MIC (E6SM [11]) [µg/mL]	MIC (E6SM [12]) [µg/mL]	MIC (HEL [13]) [µg/mL]	MIC (HEL [14]) [µg/mL]	MIC (E6SM [15]) [µg/mL]	MIC (HEL [16]) [µg/mL]	MIC (HEL [17]) [µg/mL]	MIC (E6SM [18]) [µg/mL]
O=c1[nH]c(=O)n([C@H]2C[C@H](O)[C@@H](CO)O2)cc1-c1ccc(Br)s1	> 400	150 (≈ 385 µM)	0.03 (≈ 0.0771 µM)	> 100	150 (≈ 385 µM)	150 (≈ 385 µM)	150 (≈ 385 µM)	0.03 (≈ 0.0771 µM)	155 (≈ 398 µM)	70 (≈ 180 µM)	0.07 (≈ 0.18 µM)	0.02 (≈ 0.0514 µM)	> 40	> 40	> 200	0.03 (≈ 0.0771 µM)	> 100	
O=c1[nH]c(=O)n([C@H]2C[C@H](O)[C@@H](CO)O2)cc1-c1cccs1	> 400	100 (≈ 322 µM)	41 (≈ 132 µM)	250 (≈ 806 µM)	250 (≈ 806 µM)	150 (≈ 483 µM)	300 (≈ 967 µM)	0.45 (≈ 1.45 µM)	> 200	> 400	0.2 (≈ 0.644 µM)	0.1 (≈ 0.322 µM)	180 (≈ 580 µM)	> 400	150 (≈ 483 µM)	18 (≈ 58 µM)	250 (≈ 806 µM)	
O=c1[nH]c(=O)n([C@@H]2C[C@H](O)[C@@H](CO)O2)cc1-c1cccs1	> 400	100 (≈ 322 µM)	> 100		> 300	150 (≈ 483 µM)	> 200	> 200	180 (≈ 580 µM)	> 200			85 (≈ 274 µM)	80 (≈ 258 µM)	150 (≈ 483 µM)	75 (≈ 242 µM)	> 100	
O=c1[nH]c(=O)n([C@H]2C[C@H](O)[C@@H](CO)O2)cc1-c1ccc(Cl)s1	> 400	> 200	0.02 (≈ 0.058 µM)		> 200	> 200	> 200	0.02 (≈ 0.058 µM)	> 50	> 200	0.04 (≈ 0.116 µM)	0.004 (≈ 0.0116 µM)	35 (≈ 102 µM)	65 (≈ 189 µM)	> 200	0.02 (≈ 0.058 µM)	> 40	
O=c1[nH]c(=O)n([C@H]2C[C@H](O)[C@@H](CO)O2)cc1-c1ccc(Cl)o1	> 400	150 (≈ 456 µM)	3 (≈ 9.13 µM)	> 100	150 (≈ 456 µM)	150 (≈ 456 µM)	150 (≈ 456 µM)	0.2 (≈ 0.608 µM)	105 (≈ 319 µM)	45 (≈ 137 µM)	0.2 (≈ 0.608 µM)	0.4 (≈ 1.22 µM)	> 100	> 100	150 (≈ 456 µM)	2.5 (≈ 7.61 µM)	> 100	> 200
O=c1[nH]c(=O)n([C@H]2C[C@H](O)[C@@H](CO)O2)cc1-c1ccc(Br)o1	> 400	300 (≈ 804 µM)	3 (≈ 8.04 µM)	> 100	150 (≈ 402 µM)		100 (≈ 268 µM)	0.15 (≈ 0.402 µM)	125 (≈ 335 µM)	70 (≈ 188 µM)	0.1 (≈ 0.268 µM)	0.2 (≈ 0.536 µM)	> 100	> 100	150 (≈ 402 µM)	3 (≈ 8.04 µM)	> 100	> 200
Nc1nc(=O)n([C@H]2C[C@H](O)[C@@H](CO)O2)cc1-c1cccs1	> 200	20 (≈ 64.7 µM)	4 (≈ 12.9 µM)	40 (≈ 129 µM)	45 (≈ 145 µM)	> 100	> 100	1.3 (≈ 4.2 µM)	45 (≈ 145 µM)	20 (≈ 64.7 µM)	0.4 (≈ 1.29 µM)	0.07 (≈ 0.226 µM)	8 (≈ 25.9 µM)	30 (≈ 97 µM)	20 (≈ 64.7 µM)	3 (≈ 9.7 µM)	60 (≈ 194 µM)	
Cn1ccnc1-c1cn([C@H]2C[C@H](O)[C@@H](CO)O2)c(=O)[nH]c1=O	> 200	> 200	> 400	> 400	> 200	> 200	> 200	> 200	> 200	> 200	> 200	> 200	> 400	> 400	> 200	> 400	> 400	
O=c1[nH]c(=O)n([C@H]2C[C@H](O)[C@@H](CO)O2)cc1-c1ccco1	> 400	> 400	7 (≈ 23.8 µM)	> 400	200 (≈ 680 µM)	300 (≈ 1020 µM)	150 (≈ 510 µM)	0.2 (≈ 0.68 µM)	100 (≈ 340 µM)		0.2 (≈ 0.68 µM)	0.2 (≈ 0.68 µM)	155 (≈ 527 µM)	220 (≈ 748 µM)	> 400	4 (≈ 13.6 µM)	> 400	300 (≈ 1020 µM)
CC1[C@@H](O)[C@@H](CO)O[C@@H]1n1cc(I)c(=O)[nH]c1=O (stereo partly drawn)	> 400	300 (≈ 815 µM)	10 (≈ 27.2 µM)		300 (≈ 815 µM)	150 (≈ 407 µM)	300 (≈ 815 µM)	300 (≈ 815 µM)	> 200	> 400	300 (≈ 815 µM)	300 (≈ 815 µM)	90 (≈ 244 µM)	170 (≈ 462 µM)	300 (≈ 815 µM)	15 (≈ 40.7 µM)	400 (≈ 1090 µM)	300 (≈ 815 µM)
O=c1[nH]c(=O)n(C2O[C@H](CO)[C@@H](O)[C@@H]2O)cc1-c1cccs1 (stereo partly drawn)	> 400	20 (≈ 61.3 µM)	6.5 (≈ 19.9 µM)	250 (≈ 766 µM)	20 (≈ 61.3 µM)	> 400	> 400	0.2 (≈ 0.613 µM)	> 200	> 400	0.2 (≈ 0.613 µM)	0.07 (≈ 0.215 µM)	370 (≈ 1130 µM)	> 400	100 (≈ 306 µM)	5.5 (≈ 16.9 µM)	250 (≈ 766 µM)	
O=c1[nH]c(=O)n([C@@H]2C[C@@H](O)[C@@H](CO)O2)cc1-c1ccco1	> 400	150 (≈ 510 µM)	240 (≈ 816 µM)	> 100	300 (≈ 1020 µM)	70 (≈ 238 µM)	> 200	55 (≈ 187 µM)	110 (≈ 374 µM)	300 (≈ 1020 µM)	40 (≈ 136 µM)	70 (≈ 238 µM)	260 (≈ 884 µM)	240 (≈ 816 µM)	150 (≈ 510 µM)	210 (≈ 714 µM)	> 100	
O=c1[nH]c(=O)n([C@H]2C[C@H](O)[C@@H](CO)O2)cc1/C=C/Br [BRIVUDINE]	> 400	10 (≈ 30 µM)	0.001 (≈ 0.003 µM)	250 (≈ 750 µM)	20 (≈ 60 µM)	4 (≈ 12 µM)	20 (≈ 60 µM)	0.02 (≈ 0.06 µM)		0.07 (≈ 0.21 µM)	0.02 (≈ 0.06 µM)	0.02 (≈ 0.06 µM)	> 40	> 40	> 400	0.001 (≈ 0.003 µM)	250 (≈ 750 µM)	400 (≈ 1200 µM)
